In publication PMC10357933 (RSC Medicinal Chemistry, 2023):
Like-named read-outs stand apart in the source and are kept apart here.

Experiments:
3CL^pro (SARS-CoV-2) = 3CL^pro (SARS-CoV-2) (Severe acute respiratory syndrome coronavirus 2, UniProt P0DTD1); assay type: biochemical
Conductometry in DMSO = assay type: physicochemical; settings: for Conductivity ΛM: 1.0 mM solution in DMSO; for Increase of molecular conductivity upon 10-fold dilution: diluted solutions 0.1 to 1.0 mM in DMSO
In short: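 Test compound dissolved at 1.0 mM, or as indicated, in freshly distilled DMSO (conductivity ≤3 × 10−8 […]). Conductivity measured at 25 ± 2 °C immediately after complete dissolution, then after 24 h and after 48 h.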

PL^pro (SARS-CoV-2) = PL^pro (SARS-CoV-2) (Severe acute respiratory syndrome coronavirus 2, UniProt P0DTD1); assay: biochemical
SARS-CoV-2 B.1 = assay: Antiviral activity against SARS-CoV-2 in Caco-2-F03 cells; assay type: cell-based; settings: for Effect on viral activity at higher dosages: overlapping with toxicity
SARS-CoV-2 PL^pro [1] = target: T1, SARS-CoV-2 PL^pro (Severe acute respiratory syndrome coronavirus 2, UniProt P0DTD1); assay: Michaelis-Menten kinetics with SARS-CoV-2 PLpro; assay type: biochemical
SARS-CoV-2 PL^pro [2] = target: T1, SARS-CoV-2 PL^pro; assay: Zn-ejection assay with FluoZin-3; assay type: biochemical; settings: 0.5 μM PLpro, 100 min
CaCo-2 cells = assay: Toxicity against host cells; assay type: cell-based, human; settings: 25 to 500 μM, 24 h / 48 h
In short: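 Caco-2 cells were grown to almost confluent monolayers in 96-well plates. Test compound was given as a DMSO stock (DMSO 0.2%) diluted in DMEM with 1% fetal calf serum and 50 mg L−1 gentamicin, at 25–500 μM. Exposure was 24 h and 48 h at 37 °C/5% CO2. Viability was measured by crystal violet staining as % of untreated control, in three independent experiments.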

PL^pro (SARS-CoV) = PL^pro (SARS-CoV) (Severe acute respiratory syndrome coronavirus, UniProt P0C6X7); assay type: biochemical; settings: read-out: IC50 PL^pro (SARS-CoV)
[3] = 3CL^pro, 50 μM, ± SD of 2 experiments
[4] = read-out: IC50 PL^pro (SARS-CoV-2), mean ± SD of 2 independent experiments

SMILES	Percentage of activity of the enzyme in presence of 50 μM of the test compound (3CL^pro (SARS-CoV-2); [3])	Conductivity ΛM (Conductometry in DMSO; 24 h)	Conductivity ΛM (Conductometry in DMSO; 48 h)	Conductivity ΛM (Conductometry in DMSO; start)	IC50 (PL^pro (SARS-CoV-2); [4])	further results
CCn1c[n+](CC)c2ccccc21.[Cl][Ag] [Ag-1a, 1,3-Diethyl benzimidazolium silver(I) chloride]	106 ± 2%	3.09 S mol^−1 cm^2	3.31 S mol^−1 cm^2	3.00 S mol^−1 cm^2	210 ± 30 nM	
CCn1c[n+](CC)c2ccccc21.[Ag][I] [Ag-1b, 1,3-Diethyl-benzimidazolium silver(I) iodide]	110 ± 0%	9.31 S mol^−1 cm^2	9.70 S mol^−1 cm^2	8.44 S mol^−1 cm^2	240 ± 110 nM	Effect on viral activity at higher dosages (SARS-CoV-2 B.1): completely terminated viral activity
CCn1c[n+](CC)c2ccc(OC)cc21.[Cl][Ag] [Ag-2a, 1,3-Diethyl-5-methoxy-benzimidazolium silver(I) chloride]	98 ± 15%	3.13 S mol^−1 cm^2	3.37 S mol^−1 cm^2	2.94 S mol^−1 cm^2	180 ± 20 nM	
CCn1c[n+](CC)c2ccc(OC)cc21.[Ag][I] [Ag-2b, 1,3-Diethyl-5-methoxy-benzimidazolium silver(I) iodide]	115 ± 4%	9.25 S mol^−1 cm^2	9.82 S mol^−1 cm^2	9.19 S mol^−1 cm^2	430 ± 60 nM	
CC(C)n1c[n+](C(C)C)c2ccccc21.[Cl][Ag] [Ag-3a, 1,3-Diisopropyl benzimidazolium silver(I) chloride]	116 ± 5%	2.70 S mol^−1 cm^2	2.67 S mol^−1 cm^2	2.34 S mol^−1 cm^2	210 ± 20 nM	Increase of molecular conductivity upon 10-fold dilution (Conductometry in DMSO): 2–4 fold
CC(C)n1c[n+](C(C)C)c2ccccc21.[Ag][I] [Ag-3b, 1,3-Diisopropyl benzimidazolium silver(I) iodide]	111 ± 14%	7.00 S mol^−1 cm^2	6.69 S mol^−1 cm^2	6.67 S mol^−1 cm^2	190 ± 40 nM	Increase of molecular conductivity upon 10-fold dilution (Conductometry in DMSO): only slightly increased; Effect on viral activity at higher dosages (SARS-CoV-2 B.1): completely terminated viral activity
COc1ccc2c(c1)n(C(C)C)c[n+]2C(C)C.[Cl][Ag] [Ag-4a, 1,3-Diisopropyl-5-methoxy-benzimidazolium silver(I) chloride]	115 ± 4%	2.25 S mol^−1 cm^2	2.40 S mol^−1 cm^2	2.15 S mol^−1 cm^2	220 ± 110 nM	
COc1ccc2c(c1)n(C(C)C)c[n+]2C(C)C.[Ag][I] [Ag-4b, 1,3-Diisopropyl-5-methoxy-benzimidazolium silver(I) iodide]	116 ± 2%	6.92 S mol^−1 cm^2	7.32 S mol^−1 cm^2	6.72 S mol^−1 cm^2	390 ± 70 nM	Mechanism of inhibition (SARS-CoV-2 PL^pro [1]; Lineweaver-Burk, parallel lines): uncompetitive enzyme inhibitor; Ki (enzyme-substrate-inhibitor complex) (SARS-CoV-2 PL^pro [1]; uncompetitive model): 480 ± 220 nM; Zn ejection efficacy (SARS-CoV-2 PL^pro [2]; 1.0 μM compound): low efficacy; Zn ejection efficacy (SARS-CoV-2 PL^pro [2]; 10 μM compound): high efficacy; IC50 (SARS-CoV-2 B.1; read-out: IC50 antiviral efficacy (spike protein staining)): 580 nM; Enzymatic activity (% of untreated control) (PL^pro (SARS-CoV-2); 0.75 μM, after 60 min): approx. 40%; Enzymatic turnover (% of untreated control) (PL^pro (SARS-CoV-2); 0.75 μM, from beginning up to 30 min of exposure): approx. 60%; Cytotoxicity against almost confluent Caco-2 cell layers (CaCo-2 cells): non-toxic up to 500 μM; IC50 (PL^pro (SARS-CoV)): 13700 ± 1020 nM
O=[N+]([O-])[O-].[Ag+] [AgNO3, silver nitrate, reference compound]	97 ± 6%	38 S mol^−1 cm^2	38 S mol^−1 cm^2	38 S mol^−1 cm^2	700 ± 270 nM	Conductivity (Conductometry in DMSO; in DMSO, periods up to 48 h): 38 S mol^−1 cm^2; IC50 (PL^pro (SARS-CoV)): 12000 ± 870 nM
CCN(CC)C(=S)SSC(=S)N(CC)CC [Disulfiram, reference compound]						Zn ejection efficacy (SARS-CoV-2 PL^pro [2]; 1.0 μM compound): low efficacy; Zn ejection efficacy (SARS-CoV-2 PL^pro [2]; 10 μM compound): high efficacy
CC(=O)O.[Ag+].c1ccc(CN2[CH-]N(Cc3ccccc3)C(c3ccccc3)=C2c2ccccc2)cc1 [SBC3, reference compound]		2.25 S mol^−1 cm^2	2.31 S mol^−1 cm^2	2.15 S mol^−1 cm^2		Inhibition of 3CL^pro enzymatic activity (3CL^pro (SARS-CoV-2)): some moderate inhibition; Percentage of activity of the enzyme in presence of 50 μM of the test compound (3CL^pro (SARS-CoV-2)): >50 (70 ± 4%); IC50 (3CL^pro (SARS-CoV-2); read-out: IC50 3CL^pro (SARS-CoV-2)): > 50000 nM; Increase of molecular conductivity upon 10-fold dilution (Conductometry in DMSO): 2–4 fold; IC50 (PL^pro (SARS-CoV-2); read-out: IC50 PL^pro (SARS-CoV-2)): 260 ± 30 nM
COc1ccc2c(c1)n(C(C)C)c[n+]2C(C)C [compound 4, 1,3-Diisopropyl-5-methoxy-benzimidazolium iodide]						IC50 (PL^pro (SARS-CoV-2)): > 100000 nM
